Assay: Toxicity liver stage against HepG2, at 10uM
Type: cell-based
Set-up: test concentration 10 uM, cell line HepG2-A16-CD81EGFP
Conditions: human, HepG2-A16-CD81EGFP cells; read-out: INHIBITION
Procedure, shortened: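 Uninfected HepG2-A16-CD81EGFP cells, 3 × 10^3 per well, 1536-well, plated on prespotted compound at 10 μM final, parasite-free screening media added to match infected plates; puromycin 10 μM positive, DMSO 0.5% negative; run in parallel with 48 h PbLuc assay at 37 °C, 5% CO2; viability by CellTiter-Glo luminescence, normalized to controls.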

Compound	cytotoxicity at 10 µM
CCC[C@H]1CN(Cc2ccccc2C#N)C[C@@H]1NS(C)(=O)=O	-11%
Cn1ccnc1-c1ccc(NCC2COc3ccccc3O2)nn1 (configuration not stated)	3.31%
O=C(O)c1cc(-n2cc3c(n2)CCC3)cc(S(=O)(=O)NC2CCCC2)c1	-2.05%
Cn1cc(C(=O)N2CC[C@@H]3[C@@H]2CCN3Cc2ccccc2)cn1	-69.8%
CCCc1cc(NC2CCc3nc(CC)nn3C2)n2ncnc2n1 (configuration not stated)	-16.3%
CC(C)CN(Cc1nnc(-c2ccco2)o1)CC(C)C	0.0773%
Cc1c2ncn(CC(=O)NC(C)C)c(=O)c2nn1C	-5.26%
CCc1cccc(OC2CN(C(=O)[C@@H](N)[C@@H](C)O)C2)c1	-3.92%
Cc1cnn(CCC(=O)N(CC2CN(C)CCO2)c2nccs2)c1 (configuration not stated)	-5.82%
CCCN(Cc1nccn1C)C(=O)c1cc(C)nc(C)n1	2.37%
Cc1cc(C)cc(CNC(c2ccccc2)c2nccn2C)c1 (configuration not stated)	-13%
OCCOc1cc(F)ccc1NCc1nc(-c2cccs2)no1	-46.1%
COCC(C)N1CCc2onc(-c3ccc(F)c(F)c3)c2C1 (configuration not stated)	-4.31%
COCC(=O)N[C@H](C)c1onc(-c2ccc(OC)cc2)c1C(=O)O	4.82%
COCc1nc(C2CC2)nn1-c1ccccc1Cl	-0.808%
CCc1csc(C2CCCN(C(=O)c3ccc(OC)nn3)C2)n1 (configuration not stated)	-8.8%
CCN(CC)C1(Cc2cc(CC(C)C)on2)COC1	2.23%
Cc1cccc(OCCCNC(=O)Cn2ccc(C)cc2=O)c1	-4.42%
CC(=O)NC1CCN(c2cnc(C3CCNCC3)cn2)CC1	8%
Cc1nc(NCCC23CCCN2CCC3)cc(C2CCNCC2)n1	8.37%
CCn1nc(C)c2nc(C(C)C)nc(NCCOC)c21	6.3%
Cc1nc(C(NC(=O)c2cc(C(C)C)[nH]n2)c2ccccc2)n[nH]1 (configuration not stated)	11.6%
CC(=O)Nc1ccc(CN2CCc3[nH]cnc3C2c2nccn2C)cc1 (configuration not stated)	-182%

Compound	cytotoxicity at 10 µM
Cc1cc(CNc2cc(-c3ccoc3C)nn2CCO)c(C)o1	-0.598%
O=C(NCCc1ccccc1)N1C[C@@H]2C[C@H](C(=O)N3CCCC3)[C@H](C1)O2	6.95%
CS(=O)(=O)NC1CCCN(C(=O)Nc2ccccc2Cn2cccn2)C1 (configuration not stated)	3.81%
O=C(O)CC(CC(=O)N(Cc1ccsc1)C1CC1)c1cccs1 (configuration not stated)	7.8%
Cc1cnc(N2CCCC3(CCN(Cc4csc(C)n4)C3=O)C2)nc1 (configuration not stated)	-5.15%
CCc1nccn1CCCNC(=O)CN1CCN(c2ncccn2)CC1	-7.54%
Cc1nn(C)c2c(=O)n(CC(=O)Nc3cc(Cl)cc(Cl)c3)nnc12	0.976%
COCCC1(C(=O)O)CCCN(Cc2ccccc2OCCO)C1 (configuration not stated)	-40.9%
CCOC(=O)N(C)CC(=O)NCCc1coc(-c2ccc(C)cc2)n1	-13.9%
O=C(Cc1ccccc1)N1C[C@@H]2OCCN(CC3CCCO3)[C@@H]2C1 (some centres not stated)	-3.09%
CSc1ccc(NCc2csc(C)n2)cc1F	-6.54%
Cc1nccn1CC1CCCN1S(=O)(=O)Cc1ccccc1 (configuration not stated)	-18%
O=C(Cn1cccc(S(=O)(=O)N2CCCC2)c1=O)c1ccccc1Cl	1.08%
Cc1nc2c(c(N(C)Cc3ccccc3-n3cccn3)n1)CCNCC2	-11.2%
CC(C)(C)CNC(=O)c1ccc(C(=O)O)cn1	-4.01%
Cc1nc(Nc2nccs2)cc(C2CN(C(C)C)C2)n1	-5.42%
Cc1cc2c(C)cc(O)cc2c(=O)o1	5.73%
COc1cccc(C2SCC(=O)Nc3ccsc32)c1OC (configuration not stated)	0.661%
Cc1nccn1-c1cccc(C2CCCN2S(=O)(=O)N(C)C)n1 (configuration not stated)	3.44%
Cc1nnc(CN2C[C@H](NC(=O)C3CCOCC3)[C@@H](C(C)C)C2)s1	-3.41%
O=c1[nH]c2c(c(=O)n1C1CCCCC1)CCC2Nc1ccccc1 (configuration not stated)	0.795%
CC(Cn1cccn1)NCc1ccc(Cl)s1 (configuration not stated)	-8.12%
Cc1cc(C)n(Cc2ccc(-c3noc(C(=O)NCCO)n3)cc2)n1	-9.45%

Compound	cytotoxicity at 10 µM
CCOc1ccnc(N2CCCN(c3nc(C4CC4)ns3)CC2)n1	6.97%
c1cnc(N2CCN(CCn3ccnc3-c3ccncc3)CC2)nc1	-3.25%
Cc1ccnc(NC(=O)c2ccc(Br)o2)c1	-10.5%
Cc1ccc(S(=O)(=O)N(CC(N)=O)CC(C)C)cc1C	-14.5%
CC(C)(C)c1nc(CN(Cc2ccccc2Cl)C2CCCC2)no1	3.25%
COCC[C@]1(O)CCN(CC(=O)NCc2ccccn2)C[C@H]1C	7.8%
CC(C)c1cc(CN2CCC(N)CC2)no1	-8.24%
Cn1cnc2c1C(C(=O)N1CCCC1)N(S(C)(=O)=O)CC2 (configuration not stated)	6.22%
CCc1nc2c(c(NC3CC3)n1)CCN(C(=O)N1CCN(C)CC1)CC2	0.445%
c1cncc(CN2CCc3c(CNc4nccs4)n[nH]c3C2)c1	1.04%
Cc1nn(C)c2cnn(Cc3ccc(C(=O)N4CCCCC4)o3)c12	11.3%
CCOCCCNS(=O)(=O)c1ccc2c(c1)NC(=O)C(C)O2 (configuration not stated)	-3.57%
NC(=O)c1nc(-c2cccc(Cl)c2)oc1N	2.69%
CSCCCN1CC[C@@]2(O)CCN(c3ncccn3)C[C@H]2C1	-4.53%
CC(C)c1ccc(-n2cc(O)c(C(=O)N3CCC(C(N)=O)CC3)n2)cc1	-52.6%
CCc1cnc(N2C[C@@H]3C[C@H](C(=O)N(C)C)[C@H](C2)O3)nc1	-12.1%
CC(C)CC(C)N(C)C(=O)c1nc(S(C)(=O)=O)n2ccccc12 (configuration not stated)	-9.24%
CC(C)CCN1C[C@@H]2OCCN(c3ncc(F)cn3)[C@@H]2C1	4.91%
CCCN1CCCC2(CCN(C(=O)CCCn3cncn3)C2)C1=O (configuration not stated)	-1.84%
COCC(=O)N1CCC(c2cc3ncccc3c(O)n2)CC1	-22.7%
O=C(Nc1ccc(-c2csnn2)cc1)N1CCCC1	-3.8%
CN1CCN(C(=O)c2cc3sccc3n2Cc2ccccc2F)CC1	1.94%
COc1ccc(C(O)CN2CC(n3nc(C)cc3C)C2)cc1 (configuration not stated)	-15.3%

Compound	cytotoxicity at 10 µM
CC(C)c1cc(C(=O)N2CCC3(CCc4ccccc4C(=O)N3)C2)on1 (configuration not stated)	2.53%
NCC(=O)N1CCCCC1c1ccc(F)cc1 (configuration not stated)	-43.4%
Cn1nc(CNC(=O)c2nc3ccccc3s2)c2c1CCOC2	-3.16%
CC(C)n1nc(Cn2cccn2)c2c1CN(CC1CCOC1)C2 (configuration not stated)	7.13%
Cc1cc(C(=O)NC2CCN(CC(N)=O)CC2)nn1C(C)(C)C	-5.22%
COCCN1CCC2(COCc3c(C)nc(N(C)C)nc32)C1 (configuration not stated)	-132%
CNC(=O)c1cccnc1N1CCC(Oc2ccc(F)cc2)CC1	3.41%
O=C(NC1CCN(C(=O)C2CCCCC2)C1)c1ccncc1Cl (configuration not stated)	10.4%
Cc1cccn2cc(CN3CCCC(c4noc(C5CC5)n4)C3)nc12 (configuration not stated)	2.29%
Cc1nc2n(n1)CC(NCc1ccccc1OCC(=O)N(C)C)CC2 (configuration not stated)	7.61%
Cc1nc(CC(=O)N2CCc3nnc(N(C)C)cc3C2)cs1	-7.07%
CC(NC(=O)CSCC(=O)Nc1ccccc1)c1ccccc1 (configuration not stated)	-6.17%
COc1ccc(C)cc1NC(=O)Nc1cnc(N2CCOCC2)nc1	-9.67%
NS(=O)(=O)CCN1CCOC(c2ccsc2)C1 (configuration not stated)	5.31%
COCCN1CC(=O)c2sc(NC(C)C)nc2C1	-4.91%
COc1ccc(-n2c(CO)nc3ccccc32)cc1CO	1.78%
COc1cccc(OC)c1CNC(Cc1ccsc1)c1ccc(C)cn1 (configuration not stated)	2.75%
CCN(C)C(C(=O)Nc1ccc2c(c1)CCC(=O)N2)c1ccccc1 (configuration not stated)	-1.45%
O=C(NCC1CC1)[C@H]1C[C@@H]2CCN(CCc3ccccc3)C[C@H]2O1	-75.5%
COc1ccc2c(c1)C(C(=O)N(C)CCCc1nccn1C)CC(=O)N2 (configuration not stated)	-56%
COc1ccc(NC(=O)CCc2c(C)nc3cc(O)nn3c2C)cn1	-9.21%
CC(c1ccccc1)N(C)CC(=O)NCCC#N (configuration not stated)	3.52%
CCN1CCc2cc(C(=O)N(C)C)c(NCC3CC3)nc2CC1	4.65%

Compound	cytotoxicity at 10 µM
Cc1n[nH]c(C)c1C1COCCN1C(=O)Cc1ccccc1F (configuration not stated)	-2.46%
CC(O)CN1CCC(CN(C)CC(=O)NC2CCOCC2)CC1 (configuration not stated)	-3.33%
O=C1CC[C@H]2CN(Cc3ncc[nH]3)CC[C@H]2N1CC1CCNCC1	11.6%
O=S(=O)(c1ccc(F)c(F)c1)n1cc(Cl)cn1	4.66%
COc1ccc(C(CC(=O)O)NC(=O)CCc2cccs2)cc1OC (configuration not stated)	-6.33%
CCC1CN(CC(=O)NC(C)C)CCO1 (configuration not stated)	2.16%
CC(C)c1noc(C(C)N2CCN(CCN3CCCC3=O)CC2)n1 (configuration not stated)	-10.6%
O=C(CC1CCc2ccccc21)N1CCC(C(=O)O)(n2ccnc2)CC1 (configuration not stated)	10.7%
CC(C)CN1CCC(c2nnc(CN3CCCC3)n2C2CC2)CC1	-8.85%
CC(c1cccnc1)N1CCN(C(=O)NCc2cnn(C)c2)CC1 (configuration not stated)	-2.38%
CCn1cnnc1CNC(=O)NCC(C)(CC)N1CCOCC1 (configuration not stated)	-10.3%
COCCNC(=O)[C@H]1C[C@@H]2CCN(Cc3ccncc3)C[C@H]2O1	2.6%
CCOC1COC2(CCN(Cc3ccco3)CC2)C1 (configuration not stated)	-2.98%
CSc1nccn1-c1ccc(C(=O)NCC2CC2)cc1	-3.67%
NC(=O)NCCC(=O)NCc1nn(-c2ccccc2)c2c1CCC2	-9.83%
COc1ccc(C(C)n2ccnc2-c2cc3n(n2)CCCNC3)cc1F (configuration not stated)	-3.06%
COc1ccc(-c2nc(CN3CCN(CCO)CC3)co2)cc1	-0.0868%
COCC1CN(Cc2ccncc2)Cc2nnn(CC3CC3)c21 (configuration not stated)	-5.91%
CC(=O)NCCCSCCOc1cccc(C#N)c1	11.4%
CCN1CCN(c2ccc(F)cc2C(C)NCc2cscn2)CC1 (configuration not stated)	-10.3%

— ChEMBL document CHEMBL4513216, “Probing the Open Global Health Chemical Diversity Library for Multistage-Active Starting Points for Next-Generation Antimalarials” (ACS Infect Dis, 2020)
